Test [1] deals with HT-29. Put plainly: Antiproliferative activity against human HT-29 cells after 96 hrs by MTT assay. The format is functional, cell-based. Particulars: HT-29, 96 h. Background: Tetrazolium assays rely on reduction of a dye to a coloured formazan, in cell work by metabolically active cells.
In test [2] the test system is P388. In words: Antiproliferative activity against mouse P388 cells after 48 hrs by MTT assay. Type of test: functional, cell-based. Particulars: P388, 48 h. The gist of the method:
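Uncloned P-388 in RPMI 1640 + 10% horse serum, gentamicin 50 µg/ml; 200-µl cultures at 1 X 10' cells/ml with or without drug, 48 h exposure. MTT (5 mg/ml in medium, 75 µl) added for 90 min, formazan read at 570 nm; absorbance normalized to untreated wells; IC50 by linear regression of logit-transformed data.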

Test [3] relates to P388. In words: Antiproliferative activity against mouse P388 cells at 1 ug after 48 hrs by two-layer agar-diffusion method. The conditions noted are these: read-out: IZ. The format is functional. In outline:
(§1)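 Compound (0.01-10 µg) spotted on Si gel pieces, air-dried, placed face down on 1.5% Noble agar in PBS-growth medium (20:80) for 60 min diffusion. After removal, cells (2 X 10^6/ml) in 0.3% low-temperature agarose overlaid; 48 h incubation. Cytotoxic zones shown by MTT (5 mg/ml in growth medium) over agarose; absence of zone scored as not detected.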

For test [4], the system named is P388. Put plainly: Antiproliferative activity against mouse P388 cells at 5 ug after 48 hrs by two-layer agar-diffusion method. The format is functional. Particulars: read-out: IZ. The gist of the method:
as §1
Background: Agar diffusion results depend on both activity and mobility in agar.

Test [5] has as its system HT-29. Put plainly: Antiproliferative activity against human HT-29 cells at 5 ug after 48 hrs by two-layer agar-diffusion method. Type of test: functional. Particulars: read-out: IZ. In outline:
as §1

Test [6] concerns HT-29. Put plainly: Antiproliferative activity against human HT-29 cells at 10 ug after 48 hrs by two-layer agar-diffusion method. The format is functional, cell-based. In outline: as §1
Test [7] concerns HT-29. In words: Antiproliferative activity against human HT-29 cells at 1 ug after 48 hrs by two-layer agar-diffusion method. Type of test: functional. The gist of the method:
as §1

Test [8] concerns HT-29. In words: Antiproliferative activity against human HT-29 cells at 0.1 ug after 48 hrs by two-layer agar-diffusion method. Type of test: functional. The gist of the method:
as §1

Test [9] deals with HT-29. In words: Antiproliferative activity against human HT-29 cells at 0.01 ug after 48 hrs by two-layer agar-diffusion method. The format is functional. The gist of the method:
as §1

Test [10] has as its system P388. Put plainly: Antiproliferative activity against mouse P388 cells at 0.1 ug after 48 hrs by two-layer agar-diffusion method. Particulars: read-out: IZ. Type of test: functional. The gist of the method: as §1
Test [11] relates to P388. Put plainly: Antiproliferative activity against mouse P388 cells at 0.01 ug after 48 hrs by two-layer agar-diffusion method. Type of test: functional. The gist of the method:
as §1

SMILES strings stand for the structures. Active and inactive are the calls of the source. No cut-off for these calls is given here.

As for `C=C1C(=O)O[C@H]2C[C@@H]1C(OC(C)=O)C/C(C)=C/CC/C(C)=C/CC[C@@]2(C)O` (some centres not stated) [CRASSIN ACETATE], the values for the IC50 with HT-29 [1] and in the test on P388 [2] were 0.26 µg/mL and 1 µg/mL, respectively. Further, the zone of inhibition at 1 µg/disc with P388 [3] came out at 9 mm. The zone of inhibition at 5 µg/disc in the test with P388 [4] worked out at 20 mm; in the test on HT-29 [5] it was 17 mm.

For `O=c1[nH]cc(F)c(=O)[nH]1` [FLUOROURACIL], the IC50 in the test on HT-29 [1] was determined as 690 nM; with P388 [2], 609 nM. Further, the outcome in the test on HT-29 [6], in the test on HT-29 [7], with HT-29 [8], in the test on HT-29 [9] and in the test with P388 [11] was inactive. For the same compound, the zone of inhibition at 1 µg/disc in the test on P388 [3] is above 40 mm. In addition, the zone of inhibition at 0.1 µg/disc with P388 [10] came to 15 mm.

Regarding `CN(Cc1cnc2nc(N)nc(N)c2n1)c1ccc(C(=O)N[C@@H](CCC(=O)O)C(=O)O)cc1` [METHOTREXATE], the figures for the IC50 in the test on HT-29 [1] and in the test on P388 [2] were 4400 nM and 66 nM, respectively. Also, the outcome with HT-29 [6], in the test with HT-29 [7], in the test with HT-29 [8], in the test on HT-29 [9] and in the test on P388 [11] was inactive. In addition, the zone of inhibition at 1 µg/disc with P388 [3] was determined as 40 mm. Also, in the test on P388 [10], the zone of inhibition at 0.1 µg/disc came to 27.5 mm.

Turning to `Nc1nc2[nH]cnc2c(=S)[nH]1` [THIOGUANINE], the IC50 in the test with HT-29 [1] is 1240 nM; in the test with P388 [2], 300 nM. The outcome in the test on HT-29 [6], in the test with HT-29 [7], in the test on HT-29 [8] and in the test on HT-29 [9] was inactive. Moreover, in the test with P388 [3], the zone of inhibition at 1 µg/disc is above 40 mm. Moreover, the zone of inhibition at 0.1 µg/disc in the test on P388 [10] was above 40 mm. Also, the zone of inhibition at 0.01 µg/disc with P388 [11] (read-out: IZ) was above 40 mm.

The term IC50 denotes the concentration that gives 50% inhibition. Low readings indicate greater potency in that assay, high ones weaker potency in that assay.

These data come from ChEMBL document CHEMBL1147285, “A mammalian cell agar-diffusion assay for the detection of toxic compounds” (J Nat Prod, 1989).
